Test [1] deals with 3T3-L1. As to the kind of experiment: Anti-adipogenic activity in mouse differentiated 3T3L1 cells assessed as inhibition of adipogenesis at 20 uM after 20 mins by Oil Red O staining based assay. Type of test: functional. An outline of the steps:
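3T3-L1 preadipocytes given 20 µM compound with differentiation media. Oil red O stain (20 min) extracted, absorbance at 492 nm measured against MDI+ control, n=3, mean ± SD, Student t test.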

Test [2] has as its system 3T3-L1. Kind of test: Anti-adipogenic activity in mouse 3T3L1 cells assessed as inhibition of adipogenesis after 20 mins by Oil Red O staining based assay. Conditions: 3T3-L1, 20 min. In kind it is functional, cell-based. An outline of the steps:
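3T3-L1 preadipocytes differentiated with compound at 0.1, 1, 3, 10, 30, 100 and 300 µM. Oil red O absorbance read at 492 nm, concentrations log-transformed and fitted by non-linear regression to give IC50. Two to three independent experiments, mean ± SEM.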

Test [3] has as its system Syrian golden hamster. Kind of test: Induction of reverse cholestrol transport in high fat diet-induced dyslipidemia Syrian Golden hamster model assessed as increase in LCAT mRNA expression in liver at 100 mg/kg, po administered for 1 week by qRT-PCR analysis. In kind it is functional, organism-based. Particulars: Mesocricetus auratus.
Test [4] relates to Syrian golden hamster. Kind of test: Induction of reverse cholestrol transport in high fat diet-induced dyslipidemia Syrian Golden hamster model assessed as increase in SCARB1 mRNA expression in liver at 100 mg/kg, po administered for 1 week by qRT-PCR analysis. Type of test: functional, organism-based. Conditions: Mesocricetus auratus.
For test [5], the system named is Syrian golden hamster. Kind of test: Induction of reverse cholestrol transport in high fat diet-induced dyslipidemia Syrian Golden hamster model assessed as decrease in NPCL1 mRNA expression in liver at 100 mg/kg, po administered for 1 week by qRT-PCR analysis. In kind it is functional, organism-based. Conditions: Mesocricetus auratus. Background: Quantitative PCR measures a nucleic acid by following its amplification.

In test [6] the test system is Syrian golden hamster. Kind of test: Induction of reverse cholestrol transport in high fat diet-induced dyslipidemia Syrian Golden hamster model assessed as decrease in CYP7A1 mRNA expression in liver at 100 mg/kg, po administered for 1 week by qRT-PCR analysis. In kind it is functional, organism-based. Conditions: Mesocricetus auratus.
Test [7] has as its system Syrian golden hamster. As to the kind of experiment: Induction of reverse cholestrol transport in high fat diet-induced dyslipidemia Syrian Golden hamster model assessed as decrease in CETP mRNA expression in liver at 100 mg/kg, po administered for 1 week by qRT-PCR analysis. In kind it is functional, organism-based. Conditions: Mesocricetus auratus.
Test [8] deals with Syrian golden hamster. As to the kind of experiment: Induction of reverse cholestrol transport in high fat diet-induced dyslipidemia Syrian Golden hamster model assessed as increase in ABCA1 mRNA expression in eWAT at 100 mg/kg, po administered for 1 week by qRT-PCR analysis. Type of test: functional, organism-based. Particulars: Mesocricetus auratus.
For test [9], the system named is Syrian golden hamster. Kind of test: Induction of reverse cholestrol transport in high fat diet-induced dyslipidemia Syrian Golden hamster model assessed as increase in ABCG8 mRNA expression in eWAT at 100 mg/kg, po administered for 1 week by qRT-PCR analysis. In kind it is functional, organism-based. Conditions: Mesocricetus auratus.
Test [10] relates to Syrian golden hamster. As to the kind of experiment: Induction of reverse cholestrol transport in high fat diet-induced dyslipidemia Syrian Golden hamster model assessed as increase in ABCG5 mRNA expression in eWAT at 100 mg/kg, po administered for 1 week by qRT-PCR analysis. Particulars: Mesocricetus auratus. In kind it is functional, organism-based.

The structures appear in SMILES notation. The source made the active and inactive calls. No cut-off for these calls is given here.

In the case of `Cc1ccc(S(=O)(=O)N(Cc2ccc(F)cc2)Cc2cccc(F)c2F)cc1`, in test [1], the inhibition at 20 µM was -97.7%.
For the compound `Cc1ccc(S(=O)(=O)n2cc(CN(Cc3cn(Cc4cc(F)ccc4F)nn3)S(=O)(=O)c3ccccc3)c3ccccc32)cc1`, the inhibition at 20 µM in test [1] was -6.5%.
For `COc1cc(Cn2cc(CN(Cc3c(-c4ccccc4)c4ccccc4n3S(=O)(=O)c3ccc(C)cc3)S(=O)(=O)c3ccc(C)cc3)nn2)cc(OC)c1OC`, in test [1], the inhibition at 20 µM was -10.9%.
On the same count and under the same terms, with `Cc1ccc(S(=O)(=O)n2cc(CN(Cc3cn(Cc4ccc(F)cc4)nn3)S(C)(=O)=O)c3ccccc32)cc1` the figure was -19.5%.
Same read-out and setting: in the case of `Cc1ccc(S(=O)(=O)N(Cc2cn(Cc3ccccc3)nn2)Cc2c(-c3ccccc3)c3ccccc3n2S(=O)(=O)c2ccc(C)cc2)cc1` it was 0.03%; in that of `Cc1ccc(S(=O)(=O)N(Cc2cccc(F)c2F)Cc2cn(S(=O)(=O)c3ccc(F)cc3)c3ccccc23)cc1`, -35%.
Turning to `O=C(N(Cc1ccc(F)cc1)Cc1cccc(F)c1F)C(F)(F)F`, in test [1], the inhibition at 20 µM was -39.8%.
Still for that read-out and setting: in the case of `Cc1ccc(S(=O)(=O)n2cc(CN(Cc3cn(Cc4cc(F)ccc4F)nn3)S(C)(=O)=O)c3ccccc32)cc1` it was 3.4%.
As to `CC(=O)N(Cc1cccc(F)c1F)Cc1cn(S(=O)(=O)c2ccc(C)cc2)c2ccccc12`, the inhibition at 20 µM in [1] came out at 57.5%. Further, the half-inhibitory concentration (IC50) in [2] is 17.5 µM.
For the compound `Cc1ccc(S(=O)(=O)N(Cc2ccccc2)Cc2cccc(F)c2F)cc1`, the inhibition at 20 µM in [1] is -35.7%.
Take `Cc1ccc(S(=O)(=O)n2cc(CN(Cc3cccc(F)c3F)C(=O)C(F)(F)F)c3ccccc32)cc1`: in test [1], the inhibition at 20 µM was -5.5%.
`Cc1ccc(S(=O)(=O)N(Cc2cn(Cc3ccc(F)cc3)nn2)Cc2c(-c3ccccc3)c3ccccc3n2S(=O)(=O)c2ccc(C)cc2)cc1`: the inhibition at 20 µM in test [1] was -7.6%.
Regarding `Cc1ccc(S(=O)(=O)n2cc(CN(Cc3ccccc3)Cc3cccc(F)c3F)c3ccccc32)cc1`, in [1], the inhibition at 20 µM was -13.1%.
Same read-out and setting: with `Fc1cccc(CNCc2c[nH]c3ccccc23)c1F` the figure was -1.7%.
Same read-out and setting: with `O=S(=O)(c1ccc(F)cc1)N(Cc1cccc(F)c1F)Cc1cn(S(=O)(=O)c2ccc(F)cc2)c2ccccc12` the figure was -20%.
For the compound `COc1ccc(Cn2cc(CN(Cc3cn(S(=O)(=O)c4ccc(C)cc4)c4ccccc34)S(=O)(=O)c3ccc(C)cc3)nn2)c(OC)c1OC`, in test [1], the inhibition at 20 µM was -18%.
In the case of `COc1ccc(Cn2cc(CN(Cc3cn(S(=O)(=O)c4ccc(C)cc4)c4ccccc34)S(=O)(=O)c3ccc(C)cc3)nn2)cc1`, in test [1], the inhibition at 20 µM came out at 1%.
With `Cc1ccc(S(=O)(=O)N(Cc2cn(Cc3ccccc3)nn2)Cc2cn(S(=O)(=O)c3ccc(C)cc3)c3ccccc23)cc1`, the inhibition at 20 µM in test [1] was found to be 3.4%.
As for `Cc1ccc(S(=O)(=O)n2cc(CNCc3cccc(F)c3F)c3ccccc32)cc1`, the inhibition at 20 µM in test [1] amounted to 46%. For the same compound, the half-inhibitory concentration (IC50) in [2] was found to be 30 µM.
For `CC(=O)N(Cc1cccc(F)c1F)Cc1cn(S(=O)(=O)c2ccc(F)cc2)c2ccccc12`, in that order: 25.8% and 10.6 µM.
For the compound `CC(C)OC(=O)C(C)(C)Oc1ccc(C(=O)c2ccc(Cl)cc2)cc1`, the result in test [3], in [4], in test [5], in test [6], in test [7] and in test [8] was Active. Further, the result in test [9] and in test [10] was Active.
As to `Cc1ccc(S(=O)(=O)n2cc(CN(Cc3cn(Cc4ccc(F)cc4)nn3)S(=O)(=O)c3ccccc3)c3ccccc32)cc1`, in test [1], the inhibition at 20 µM is -21%.
Same read-out and setting: with `Cc1ccc(S(=O)(=O)n2cc(CN(Cc3cccc(F)c3F)S(C)(=O)=O)c3ccccc32)cc1` the figure was -3.3%; with `Cc1ccc(S(=O)(=O)n2c(CN(Cc3cn(Cc4ccc(F)cc4F)nn3)S(C)(=O)=O)c(C)c3ccccc32)cc1`, -20.8%.
Still for that read-out and setting: in the case of `Fc1ccc(CNCc2cccc(F)c2F)cc1` it was -53.4%.
The same measure, in the same setting: with `COc1cc(OC)c(Cn2cc(CN(Cc3cn(S(=O)(=O)c4ccc(C)cc4)c4ccccc34)S(=O)(=O)c3ccc(C)cc3)nn2)c(OC)c1` the figure was -22%.
Turning to `CC(=O)N(Cc1cn(Cc2cccc(F)c2F)nn1)Cc1cn(S(=O)(=O)c2ccc(C)cc2)c2ccccc12`, the inhibition at 20 µM in [1] worked out at 39.5%. The IC50 in test [2] was found to be 9.1 µM.
For the compound `Cc1ccc(S(=O)(=O)N(Cc2cn(Cc3ccc(F)cc3F)nn2)Cc2c(C)c3ccccc3n2S(=O)(=O)c2ccc(C)cc2)cc1`, the inhibition at 20 µM in test [1] was -22%.
Still for that read-out and setting: in the case of `Cc1ccc(S(=O)(=O)N(Cc2cn(Cc3ccccc3)nn2)Cc2c(C)c3ccccc3n2S(=O)(=O)c2ccc(C)cc2)cc1` it was -5.9%; in that of `Fc1cccc(CNCc2ccccc2)c1F`, -38.5%.
As to `Cc1ccc(S(=O)(=O)N(Cc2cccc(F)c2F)Cc2cn(S(=O)(=O)c3ccc(C)cc3)c3ccccc23)cc1`, in [1], the inhibition at 20 µM was -13.9%.
Still for that read-out and setting: with `O=C(N(Cc1cccc(F)c1F)Cc1cn(S(=O)(=O)c2ccc(F)cc2)c2ccccc12)C(F)(F)F` the figure was -52.3%; with `Cc1ccc(S(=O)(=O)n2cc(CN(Cc3cn(Cc4ccccc4)nn3)S(=O)(=O)c3ccccc3)c3ccccc32)cc1`, -18%; with `Cc1ccc(S(=O)(=O)N(Cc2cn(Cc3ccccc3Cl)nn2)Cc2cn(S(=O)(=O)c3ccc(C)cc3)c3ccccc23)cc1`, -4.8%.
On to `O=S(=O)(c1ccc(F)cc1)n1cc(CNCc2cccc(F)c2F)c2ccccc21`, for which the inhibition at 20 µM in [1] turned out to be 21%. The IC50 in test [2] turned out to be 12.4 µM.
`O=S(=O)(c1ccc(F)cc1)N(Cc1ccccc1)Cc1cccc(F)c1F`: the inhibition at 20 µM in test [1] was -81.9%.
Same read-out and setting: with `Cc1ccc(S(=O)(=O)N(Cc2cn(Cc3ccc(F)cc3F)nn2)Cc2cn(S(=O)(=O)c3ccc(C)cc3)c3ccccc23)cc1` the figure was 12.3%; with `COc1ccc(Cn2cc(CN(Cc3cn(S(=O)(=O)c4ccc(C)cc4)c4ccccc34)S(=O)(=O)c3ccc(C)cc3)nn2)c(OC)c1`, 7.6%.
For `Cc1ccc(S(=O)(=O)n2cc(CN(Cc3cn(Cc4cccc(F)c4F)nn3)C(=O)C(F)(F)F)c3ccccc32)cc1`, the inhibition at 20 µM in [1] is 31.9%. Also, in test [2], the 50% inhibitory concentration (IC50) came to 19.1 µM.

The term inhibition denotes the relative decrease from the control value, in per cent. In general, IC50 refers to the concentration needed to halve the response being measured.

Source of the values: ChEMBL document CHEMBL4138193, “Novel indole and triazole based hybrid molecules exhibit potent anti-adipogenic and antidyslipidemic activity by activating Wnt3a/β-catenin pathway” (Eur J Med Chem, 2018).
